Measurements published in ChEMBL document CHEMBL5712899, “WDR5 supports colon cancer cells by promoting methylation of H3K4 and suppressing DNA damage” (2018).
The source made the active and inactive calls. No cut-off for these calls is given here.

Tests used:
SW-620 [1] = assay: Induction of apoptosis in human SW620 cells assessed as late apoptotic cells at 10 uM measured after 48 hrs by Annexin V/Propidium iodide staining based flow cytometry (reference value: 10.3%); format: functional
RKO [2] = assay: Cytotoxicity against human RKO cells assessed as decrease in cell viability at 10 uM measured after 72 hrs by Alamar Blue assay; format: functional, cell-based
Outline: (§1)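 Cells grown in DMEM with 10% FBS and treated 72 h with compound diluted 1:1000 from 10 mM DMSO stock (final 0.1% DMSO, vehicle control). alamarBlue added at 100 μL per mL medium for 1–3 h at 37 °C, then fluorescence read. Values background-subtracted against cell-free wells and normalized to control set to 1. Shown ± SD; unpaired two-sided t-test.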

RKO [3] = assay: Inhibition of colony formation in human RKO cells assessed as decrease in number of colonies at 10 uM incubated for 10 to 14 days; format: functional, cell-based; conditions: time 10-14 day
Outline: (§2)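 Colony assay in 24-well plates with compound for 10–14 days, diluted from 10 mM DMSO stock to a final 0.1% DMSO (vehicle control). Colony number and average colony size quantified per line. Unpaired two-sided t-test.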

LoVo [4] = assay: Inhibition of colony formation in human LoVo cells assessed as decrease in colony size at 10 uM incubated for 10 to 14 days; format: functional, cell-based; conditions: time 10-14 day; outline: as §2
SW-620 [5] = assay: Induction of apoptosis in human SW620 cells assessed as early apoptotic cells at 10 uM measured after 48 hrs by Annexin V/Propidium iodide staining based flow cytometry (reference value: 4.03%); format: functional
SW-620 [6] = assay: Induction of apoptosis in human SW620 cells assessed as necrotic cells at 10 uM measured after 48 hrs by Annexin V/Propidium iodide staining based flow cytometry (reference value: 0.87%); format: functional
HCT-116 [7] = assay: Inhibition of colony formation in human HCT-116 cells assessed as decrease in colony size at 10 uM incubated for 10 to 14 days; format: functional, cell-based; conditions: time 10-14 day; outline: as §2
HCT-116 [8] = assay: Induction of apoptosis in human HCT-116 cells assessed as early apoptotic cells at 10 uM measured after 48 hrs by Annexin V/Propidium iodide staining based flow cytometry (reference value: 19.4%); format: functional
T84 [9] = assay: Inhibition of colony formation in human T84 cells assessed as decrease in number of colonies at 10 uM incubated for 10 to 14 days; format: functional, cell-based; conditions: time 10-14 day; outline: as §2
RKO [10] = assay: Induction of apoptosis in human RKO cells assessed as early apoptotic cells at 10 uM measured after 48 hrs by Annexin V/Propidium iodide staining based flow cytometry (reference value: 16.7%); format: functional
SW480 = assay: Inhibition of colony formation in human SW480 cells assessed as decrease in number of colonies at 10 uM incubated for 10 to 14 days; format: functional, cell-based; conditions: time 10-14 day; outline: as §2
SW-620 [11] = assay: Induction of apoptosis in human SW620 cells assessed as viable cells at 10 uM measured after 48 hrs by Annexin V/Propidium iodide staining based flow cytometry (Rvb =84.8%); format: functional; conditions: read-out: Activity
LoVo [12] = assay: Inhibition of colony formation in human LoVo cells assessed as decrease in number of colonies at 10 uM incubated for 10 to 14 days; format: functional, cell-based; conditions: time 10-14 day; outline: as §2
T84 [13] = assay: Cytotoxicity against human T84 cells assessed as reduction in cell viability at 10 uM for 72 hrs by Alamar Blue assay relative to control; format: functional; outline: as §1
SW-620 [14] = assay: Cytotoxicity against human SW620 cells assessed as reduction in cell viability at 10 uM for 72 hrs by Alamar Blue assay relative to control; format: functional; outline: as §1
RKO [15] = assay: Cell cycle arrest in human RKO cells assessed as increase in G1-phase cell population at 10 uM measured after 48 hrs by propidium iodide staining based flow cytometry; format: functional
Outline: (§3)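 Fixed overnight at −20 °C in ice-cold 70% ethanol after collecting adherent and nonadherent cells. Rehydrated in PBS for 15 min at 37 °C, then PI-stained for 8–15 h. Read on an LSR II flow cytometer with cell-cycle modelling for phase percentages. Compound added from 10 mM DMSO stock diluted 1:1000 into pre-warmed medium (0.1% DMSO vehicle control). Unpaired two-sided t-test.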

T84 [16] = assay: Inhibition of colony formation in human T84 cells assessed as decrease in colony size at 10 uM incubated for 10 to 14 days; format: functional, cell-based; conditions: time 10-14 day; outline: as §2
RKO [17] = assay: Induction of apoptosis in human RKO cells assessed as necrotic cells at 10 uM measured after 48 hrs by Annexin V/Propidium iodide staining based flow cytometry (reference value: 0.54%); format: functional
HCT-116 [18] = assay: Cytotoxicity against human HCT-116 cells assessed as decrease in cell viability at 10 uM for 72 hrs by Alamar Blue assay; format: functional, cell-based; outline: as §1
[19] = Inhibition of RBBP5 interaction with flag-tagged human WDR5 expressed in HEK293T cells assessed as endogenous RBBP5 level at 10 uM measured after 5 hrs by co-immunoprecipitation assay relative to control; design: scale not given: the % may be the effect or the level left; conditions: condition malignant colon neoplasm
SW-620 [20] = assay: Cell cycle arrest in human SW620 cells assessed as increase in G1-phase cell population at 10 uM measured after 48 hrs by propidium iodide staining based flow cytometry; format: functional; outline: as §3
HCT-116 [21] = assay: Induction of apoptosis in human HCT-116 cells assessed as late apoptotic cells at 10 uM measured after 48 hrs by Annexin V/Propidium iodide staining based flow cytometry (reference value: 17.2%); format: functional
RKO [22] = assay: Induction of apoptosis in human RKO cells assessed as viable cells at 10 uM measured after 48 hrs by Annexin V/Propidium iodide staining based flow cytometry (Rvb =76.1%); format: functional; conditions: read-out: Activity
HCT-116 [23] = assay: Induction of apoptosis in human HCT-116 cells assessed as viable cells at 10 uM measured after 48 hrs by Annexin V/Propidium iodide staining based flow cytometry (reference value: 62.7%); format: functional; conditions: read-out: Activity
SW-620 [24] = assay: Inhibition of colony formation in human SW620 cells assessed as decrease in colony size at 10 uM incubated for 10 to 14 days; format: functional, cell-based; conditions: time 10-14 day; outline: as §2
SW-620 [25] = assay: Inhibition of colony formation in human SW620 cells assessed as decrease in number of colonies at 10 uM incubated for 10 to 14 days; format: functional, cell-based; conditions: time 10-14 day; outline: as §2
RKO [26] = assay: Induction of apoptosis in human RKO cells assessed as late apoptotic cells at 10 uM measured after 48 hrs by Annexin V/Propidium iodide staining based flow cytometry (reference value: 6.58%); format: functional
HCT-116 [27] = assay: Induction of apoptosis in human HCT-116 cells assessed as necrotic cells at 10 uM measured after 48 hrs by Annexin V/Propidium iodide staining based flow cytometry (reference value: 0.67%); format: functional
RKO [28] = assay: Inhibition of colony formation in human RKO cells assessed as decrease in colony size at 10 uM incubated for 10 to 14 days; format: functional, cell-based; conditions: time 10-14 day; outline: as §2

CN1CCN(c2ccc(-c3cccc(CN4CCOCC4)c3)cc2NC(=O)c2c[nH]c(=O)cc2C(F)(F)F)CC1
Activity (SW-620 [1]): 10.3%
Activity (RKO [2]): Active
inhibition (RKO [3]): Active
inhibition (LoVo [4]): inactive
Activity (SW-620 [5]): 8.01%
Activity (SW-620 [6]): 0.43%
inhibition (HCT-116 [7]): Active
Activity (HCT-116 [8]): 22.2%
inhibition (T84 [9]): Active
Activity (RKO [10]): 27%
inhibition (SW480): Active
viability at 10 µM (SW-620 [11]): 81.3%
inhibition (LoVo [12]): inactive
Activity (T84 [13]): 50%
Activity (SW-620 [14]): 50%
Activity (RKO [15]): Active
inhibition (T84 [16]): Active
Activity (RKO [17]): 0.18%
Activity (HCT-116 [18]): Active
Activity [19]: <20%
Activity (SW-620 [20]): Active
Activity (HCT-116 [21]): 30.4%
viability at 10 µM (RKO [22]): 68.5%
viability at 10 µM (HCT-116 [23]): 46.1%
inhibition (SW-620 [24]): Active
inhibition (SW-620 [25]): Active
Activity (RKO [26]): 4.3%
Activity (HCT-116 [27]): 1.36%
inhibition (RKO [28]): inactive
